Measured values reported in ChEMBL document CHEMBL4038268, “Methylpyrrole inhibitors of BET bromodomains” (Bioorg Med Chem Lett, 2017).

What was measured:
[1] = Permeability of the compound; assay type: physicochemical; conditions: not told; read-out: permeability
[2] = molecular target: Bromodomain-containing protein 4 (Homo sapiens, UniProt O60885); experiment: Inhibition of BRD4 (unknown origin) expressed in human H1299 cells co-expressing HPV16-LCR/E2 after 24 hrs by Bright Glo-luciferase reporter gene assay; assay type: cell-based
In short: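 Target-engagement reporter in an H1299-derived line carrying a stably integrated E2 expression cassette and an HPV-LCR-driven luciferase reporter. The read-out is BRD4-dependent E2-mediated transcriptional repression. EC50 is the mean of two measurements.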

[3] = molecular target: T1, Bromodomain and PHD finger-containing protein 3 (Homo sapiens, UniProt Q9ULD4); experiment: Inhibition of human BRPF3 (E588 to G701 residues) expressed in bacterial expression system by BROMOscan assay
T1 sequence (Q9ULD4 whole entry): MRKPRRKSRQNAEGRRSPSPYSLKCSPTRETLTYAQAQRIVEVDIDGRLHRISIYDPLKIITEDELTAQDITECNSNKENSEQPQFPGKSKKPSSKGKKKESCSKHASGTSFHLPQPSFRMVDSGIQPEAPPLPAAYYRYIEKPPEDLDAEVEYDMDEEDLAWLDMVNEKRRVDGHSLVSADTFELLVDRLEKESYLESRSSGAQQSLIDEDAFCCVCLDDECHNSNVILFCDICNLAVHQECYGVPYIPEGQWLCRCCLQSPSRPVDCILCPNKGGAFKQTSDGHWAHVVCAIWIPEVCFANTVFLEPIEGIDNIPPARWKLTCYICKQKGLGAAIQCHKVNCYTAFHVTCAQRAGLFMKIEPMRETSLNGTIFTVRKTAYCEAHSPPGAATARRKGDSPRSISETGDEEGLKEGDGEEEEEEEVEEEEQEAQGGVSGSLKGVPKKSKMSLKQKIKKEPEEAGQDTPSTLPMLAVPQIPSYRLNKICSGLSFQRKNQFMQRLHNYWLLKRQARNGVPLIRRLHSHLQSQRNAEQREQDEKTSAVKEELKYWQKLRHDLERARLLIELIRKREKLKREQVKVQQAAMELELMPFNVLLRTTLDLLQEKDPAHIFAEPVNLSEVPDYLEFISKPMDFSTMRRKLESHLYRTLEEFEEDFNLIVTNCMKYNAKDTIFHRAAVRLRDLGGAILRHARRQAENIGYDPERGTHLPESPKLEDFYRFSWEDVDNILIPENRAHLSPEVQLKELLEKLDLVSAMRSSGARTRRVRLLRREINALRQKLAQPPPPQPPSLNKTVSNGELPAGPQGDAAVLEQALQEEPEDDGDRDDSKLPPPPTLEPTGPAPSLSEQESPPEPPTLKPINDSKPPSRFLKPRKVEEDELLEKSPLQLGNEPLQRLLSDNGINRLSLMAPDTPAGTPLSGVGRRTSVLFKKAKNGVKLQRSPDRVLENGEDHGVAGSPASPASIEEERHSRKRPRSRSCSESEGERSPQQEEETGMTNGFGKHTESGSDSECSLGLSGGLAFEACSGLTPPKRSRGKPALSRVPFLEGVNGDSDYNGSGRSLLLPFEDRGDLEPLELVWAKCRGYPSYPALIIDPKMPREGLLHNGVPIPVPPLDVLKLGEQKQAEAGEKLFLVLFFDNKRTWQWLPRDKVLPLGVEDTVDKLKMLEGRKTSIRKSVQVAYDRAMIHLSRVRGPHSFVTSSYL

[4] = Half life in mouse at 3 mg/kg, iv; assay type: ADME, organism-based; conditions: in vivo
[5] = molecular target: Bromodomain adjacent to zinc finger domain protein 2A (Homo sapiens, UniProt Q9UIF9); experiment: Inhibition of human BAZ2A (M1792 to L1905 residues) expressed in bacterial expression system by BROMOscan assay
[6] = tested on: MX1; experiment: Antiproliferative activity against human MX1 cells incubated over 72 hrs by Cell Titre Glo luminescence assay; assay type: functional, cell-based; conditions: MX1, 72 h
In short: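 Triple-negative breast cancer line MX-1 grown 3 days with compound. Proliferation read with the CellTiter-Glo kit. EC50 is the mean of two measurements.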

[7] = molecular target: T2, Peregrin (Homo sapiens) (UniProt P55201); experiment: Inhibition of human BRPF1 (E627 to G740 residues) expressed in bacterial expression system at 1 uM by BROMOscan assay
T2 sequence (whole entry): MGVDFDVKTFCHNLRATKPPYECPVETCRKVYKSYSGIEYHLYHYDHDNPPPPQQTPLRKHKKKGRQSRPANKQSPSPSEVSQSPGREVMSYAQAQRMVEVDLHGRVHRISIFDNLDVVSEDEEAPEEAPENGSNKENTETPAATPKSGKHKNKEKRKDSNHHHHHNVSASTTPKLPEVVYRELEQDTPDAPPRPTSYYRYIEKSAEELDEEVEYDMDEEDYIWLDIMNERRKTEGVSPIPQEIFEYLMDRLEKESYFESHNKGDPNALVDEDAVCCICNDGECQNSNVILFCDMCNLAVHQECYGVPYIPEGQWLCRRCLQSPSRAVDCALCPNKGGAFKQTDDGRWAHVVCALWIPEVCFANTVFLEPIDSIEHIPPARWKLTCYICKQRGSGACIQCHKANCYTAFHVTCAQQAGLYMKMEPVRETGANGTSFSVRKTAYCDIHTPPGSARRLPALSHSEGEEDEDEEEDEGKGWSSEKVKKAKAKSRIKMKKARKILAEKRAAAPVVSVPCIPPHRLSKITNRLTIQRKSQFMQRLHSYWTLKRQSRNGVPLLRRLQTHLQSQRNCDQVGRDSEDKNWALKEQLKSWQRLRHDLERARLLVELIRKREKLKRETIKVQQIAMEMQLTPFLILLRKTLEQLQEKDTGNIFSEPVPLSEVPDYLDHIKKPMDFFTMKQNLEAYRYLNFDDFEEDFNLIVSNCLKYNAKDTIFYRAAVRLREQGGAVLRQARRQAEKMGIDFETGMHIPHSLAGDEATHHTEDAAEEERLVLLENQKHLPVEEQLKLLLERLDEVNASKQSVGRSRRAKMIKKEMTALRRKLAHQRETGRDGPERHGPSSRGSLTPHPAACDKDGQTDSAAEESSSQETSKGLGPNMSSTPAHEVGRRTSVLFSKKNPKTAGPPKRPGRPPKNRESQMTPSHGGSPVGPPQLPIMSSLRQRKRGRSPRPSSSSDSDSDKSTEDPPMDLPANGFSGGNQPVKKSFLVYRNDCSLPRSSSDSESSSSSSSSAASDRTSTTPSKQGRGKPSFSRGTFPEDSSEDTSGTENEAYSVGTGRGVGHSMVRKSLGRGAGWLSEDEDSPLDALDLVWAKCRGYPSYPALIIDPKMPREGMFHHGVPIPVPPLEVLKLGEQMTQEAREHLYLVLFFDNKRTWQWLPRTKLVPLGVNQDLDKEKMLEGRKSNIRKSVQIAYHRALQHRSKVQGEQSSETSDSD

[8] = tested on: Mus musculus; experiment: Unbound AUC in mouse at 10 mg/kg, po; assay type: ADME, organism-based; conditions: in vivo
[9] = tested on: Liver; experiment: Unbound intrinsic clearance in mouse liver microsomes; assay type: ADME, microsome
[10] = molecular target: Bromodomain and WD repeat-containing protein 1 (Homo sapiens, UniProt Q9NSI6); experiment: Inhibition of human WDR9 bromodomain 2 (A1310 to E1430 residues) expressed in bacterial expression system by BROMOscan assay
Sequence of Bromodomain and WD repeat-containing protein 1 (Q9NSI6 whole entry, the tested form may be a part): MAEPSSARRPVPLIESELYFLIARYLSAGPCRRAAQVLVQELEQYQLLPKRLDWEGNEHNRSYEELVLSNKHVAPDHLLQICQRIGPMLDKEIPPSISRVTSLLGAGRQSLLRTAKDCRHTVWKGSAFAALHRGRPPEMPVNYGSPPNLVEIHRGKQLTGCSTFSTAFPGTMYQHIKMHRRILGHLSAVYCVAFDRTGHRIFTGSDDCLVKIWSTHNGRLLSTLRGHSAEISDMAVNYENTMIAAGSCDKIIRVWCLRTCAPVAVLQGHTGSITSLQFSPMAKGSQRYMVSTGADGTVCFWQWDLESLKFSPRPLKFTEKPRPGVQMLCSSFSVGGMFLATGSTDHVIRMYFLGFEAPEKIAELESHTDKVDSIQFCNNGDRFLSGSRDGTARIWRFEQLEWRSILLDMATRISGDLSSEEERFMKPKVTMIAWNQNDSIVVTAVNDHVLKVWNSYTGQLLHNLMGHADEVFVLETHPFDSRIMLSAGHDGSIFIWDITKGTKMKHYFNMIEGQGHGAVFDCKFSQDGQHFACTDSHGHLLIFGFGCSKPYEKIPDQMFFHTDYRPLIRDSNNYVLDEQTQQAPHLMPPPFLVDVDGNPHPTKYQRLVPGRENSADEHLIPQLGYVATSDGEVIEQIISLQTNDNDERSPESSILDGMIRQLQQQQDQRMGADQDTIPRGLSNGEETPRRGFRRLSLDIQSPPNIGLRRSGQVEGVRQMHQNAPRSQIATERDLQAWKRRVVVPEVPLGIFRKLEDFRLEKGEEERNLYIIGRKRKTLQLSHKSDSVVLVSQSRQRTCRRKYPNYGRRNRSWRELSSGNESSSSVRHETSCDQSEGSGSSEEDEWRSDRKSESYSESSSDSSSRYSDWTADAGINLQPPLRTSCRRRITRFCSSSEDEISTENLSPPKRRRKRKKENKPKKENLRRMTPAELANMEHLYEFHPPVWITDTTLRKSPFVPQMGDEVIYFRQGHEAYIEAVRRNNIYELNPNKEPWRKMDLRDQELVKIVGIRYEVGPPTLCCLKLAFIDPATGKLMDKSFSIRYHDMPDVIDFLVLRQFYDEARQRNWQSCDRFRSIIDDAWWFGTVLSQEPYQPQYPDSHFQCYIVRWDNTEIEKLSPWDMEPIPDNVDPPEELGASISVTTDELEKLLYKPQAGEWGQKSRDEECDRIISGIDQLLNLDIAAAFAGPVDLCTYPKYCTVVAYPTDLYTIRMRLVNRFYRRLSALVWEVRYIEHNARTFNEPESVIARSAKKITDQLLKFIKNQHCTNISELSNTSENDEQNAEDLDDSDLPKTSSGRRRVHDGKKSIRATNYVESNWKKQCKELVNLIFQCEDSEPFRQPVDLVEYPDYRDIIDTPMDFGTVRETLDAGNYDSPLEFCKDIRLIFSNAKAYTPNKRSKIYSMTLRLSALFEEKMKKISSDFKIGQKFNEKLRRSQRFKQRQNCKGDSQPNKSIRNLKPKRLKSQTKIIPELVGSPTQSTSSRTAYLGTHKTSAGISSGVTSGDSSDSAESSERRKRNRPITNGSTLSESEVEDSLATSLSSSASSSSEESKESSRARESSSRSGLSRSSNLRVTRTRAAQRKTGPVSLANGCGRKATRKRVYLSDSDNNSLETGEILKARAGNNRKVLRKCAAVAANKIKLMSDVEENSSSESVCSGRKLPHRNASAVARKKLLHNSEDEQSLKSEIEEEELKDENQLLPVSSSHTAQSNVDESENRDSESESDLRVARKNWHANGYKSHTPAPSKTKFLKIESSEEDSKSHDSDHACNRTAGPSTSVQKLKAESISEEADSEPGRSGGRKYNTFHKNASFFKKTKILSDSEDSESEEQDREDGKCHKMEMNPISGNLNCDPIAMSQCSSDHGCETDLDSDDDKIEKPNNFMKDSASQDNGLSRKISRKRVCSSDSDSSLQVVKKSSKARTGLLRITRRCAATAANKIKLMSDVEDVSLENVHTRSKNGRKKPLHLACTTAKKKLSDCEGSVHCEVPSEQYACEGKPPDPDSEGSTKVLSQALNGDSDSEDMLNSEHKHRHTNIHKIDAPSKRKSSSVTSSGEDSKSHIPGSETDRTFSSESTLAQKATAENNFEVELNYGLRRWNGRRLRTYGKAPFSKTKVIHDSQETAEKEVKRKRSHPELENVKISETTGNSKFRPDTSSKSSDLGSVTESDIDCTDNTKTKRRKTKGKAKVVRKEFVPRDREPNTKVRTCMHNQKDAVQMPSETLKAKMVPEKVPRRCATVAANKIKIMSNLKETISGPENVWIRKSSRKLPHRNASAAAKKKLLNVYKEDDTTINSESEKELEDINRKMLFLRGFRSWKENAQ

Sequence of Bromodomain adjacent to zinc finger domain protein 2A (Q9UIF9 whole entry, the tested form may be a part): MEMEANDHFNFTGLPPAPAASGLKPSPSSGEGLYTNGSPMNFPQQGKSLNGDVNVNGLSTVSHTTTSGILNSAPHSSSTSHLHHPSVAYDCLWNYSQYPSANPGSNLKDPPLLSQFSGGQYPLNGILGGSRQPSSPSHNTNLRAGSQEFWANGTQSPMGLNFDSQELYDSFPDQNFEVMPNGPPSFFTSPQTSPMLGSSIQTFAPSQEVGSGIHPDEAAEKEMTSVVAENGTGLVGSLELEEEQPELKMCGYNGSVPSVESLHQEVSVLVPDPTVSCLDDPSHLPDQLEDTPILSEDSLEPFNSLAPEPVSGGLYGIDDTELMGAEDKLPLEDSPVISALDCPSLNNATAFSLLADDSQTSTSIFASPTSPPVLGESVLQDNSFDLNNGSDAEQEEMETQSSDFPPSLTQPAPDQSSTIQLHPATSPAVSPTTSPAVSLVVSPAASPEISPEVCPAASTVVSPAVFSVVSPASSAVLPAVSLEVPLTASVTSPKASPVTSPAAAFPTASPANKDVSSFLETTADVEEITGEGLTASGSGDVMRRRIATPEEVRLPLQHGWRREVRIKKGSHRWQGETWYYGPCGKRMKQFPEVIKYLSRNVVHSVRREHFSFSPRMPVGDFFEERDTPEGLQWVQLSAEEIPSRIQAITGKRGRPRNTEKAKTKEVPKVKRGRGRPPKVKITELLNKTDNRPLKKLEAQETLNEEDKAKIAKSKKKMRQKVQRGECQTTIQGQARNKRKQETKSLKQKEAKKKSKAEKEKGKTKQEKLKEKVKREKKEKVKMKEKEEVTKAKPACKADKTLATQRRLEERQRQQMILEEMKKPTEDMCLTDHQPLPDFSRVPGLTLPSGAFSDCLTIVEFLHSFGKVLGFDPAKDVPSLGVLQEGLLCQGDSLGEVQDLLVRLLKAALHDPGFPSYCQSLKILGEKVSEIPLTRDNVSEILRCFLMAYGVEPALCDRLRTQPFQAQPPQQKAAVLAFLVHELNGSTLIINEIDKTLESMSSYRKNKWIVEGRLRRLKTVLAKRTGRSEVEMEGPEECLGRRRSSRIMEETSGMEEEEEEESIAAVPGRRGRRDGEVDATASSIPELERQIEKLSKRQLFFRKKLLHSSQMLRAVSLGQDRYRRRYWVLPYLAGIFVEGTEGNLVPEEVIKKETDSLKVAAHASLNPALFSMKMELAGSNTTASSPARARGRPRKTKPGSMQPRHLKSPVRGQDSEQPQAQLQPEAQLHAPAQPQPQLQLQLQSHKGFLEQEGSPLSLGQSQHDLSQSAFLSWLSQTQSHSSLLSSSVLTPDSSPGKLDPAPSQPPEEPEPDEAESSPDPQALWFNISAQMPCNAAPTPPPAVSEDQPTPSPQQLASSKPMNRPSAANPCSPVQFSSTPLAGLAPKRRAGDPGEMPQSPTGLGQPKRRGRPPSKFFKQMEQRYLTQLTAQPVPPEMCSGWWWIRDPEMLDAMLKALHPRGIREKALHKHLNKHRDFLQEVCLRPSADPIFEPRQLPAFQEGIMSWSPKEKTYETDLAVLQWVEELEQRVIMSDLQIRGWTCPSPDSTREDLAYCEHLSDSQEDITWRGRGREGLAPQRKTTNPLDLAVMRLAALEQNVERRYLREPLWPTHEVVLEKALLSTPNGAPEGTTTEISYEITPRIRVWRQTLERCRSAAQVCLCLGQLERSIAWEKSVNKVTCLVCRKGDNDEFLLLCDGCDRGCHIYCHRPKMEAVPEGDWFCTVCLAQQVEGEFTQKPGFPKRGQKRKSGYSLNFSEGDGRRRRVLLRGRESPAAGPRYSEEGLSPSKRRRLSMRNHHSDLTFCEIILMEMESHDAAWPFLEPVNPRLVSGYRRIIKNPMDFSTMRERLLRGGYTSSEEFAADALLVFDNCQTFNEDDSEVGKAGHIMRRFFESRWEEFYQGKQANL

SMILES	Papp [1]	EC50 [2]	IC50 [3]	half-life [4]	IC50 [5]	EC50 [6]	inhibition [7]	fAUC [8]	CL free [9]	IC50 [10]
Cc1[nH]c(-c2cc(S(C)(=O)=O)ccc2Oc2ccc(F)cc2F)c2c1C(=O)NCC2	22 ×10⁻⁶ cm/s	290 nM	> 10 µM	78 min	> 10 µM	900 nM	98.6%	0.53 µM·h	< 6.9 L/h/kg	> 10 µM
Cc1[nH]c(-c2cc(NS(C)(=O)=O)ccc2Oc2ccccc2)c2c1C(=O)CCC2	27 ×10⁻⁶ cm/s	51 nM	> 10 µM	36 min	10 µM	160 nM	100%	0.09 µM·h	55 L/h/kg	10 µM
Cn1cc(-c2cc(S(C)(=O)=O)ccc2Oc2ccc(F)cc2F)c2cc[nH]c(=O)c21	35 ×10⁻⁶ cm/s	150 nM	> 10 µM	150 min	10 µM	110 nM	83%	0.86 µM·h	12 L/h/kg	> 10 µM
